The source made the active and inactive calls. No cut-off for these calls is given here.
Assays:
[1] = tested on: HCT-116; assay: Induction of apoptosis in human HCT116 cells assessed as apoptotic cells at 2 uM after 48 hrs by Hoechst/propidium iodide-staining based flow cytometry (reference value: 1.09%); type: functional
[2] = tested on: HCT-116; assay: Induction of apoptosis in human HCT116 cells assessed as up-regulation of p53 phosphorylation up to 2 uM after 48 hrs by Western blot analysis; type: functional, cell-based
[3] = tested on: HCT-116; assay: Antiproliferative activity against human HCT116 cells after 24 hrs by MTT assay; type: functional, cell-based; settings: in the assay text read “48 hrs” for “24 hrs”
How it was run: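 HCT116 cells (5×10^3/well) grown 24 h, then exposed to 0–50 μM test agent; for knockdown, cells pre-treated with 50 nM BLM siRNA for 24 h first.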

[4] = biological target: T1, RecQ-like DNA helicase BLM (Homo sapiens, UniProt P54132); assay: Inhibition of His-tagged BLM (unknown origin) expressed in Escherichia coli BL21 (DE3) assessed as reduction in BLM helicase unwinding activity at 1 uM using 5'-biotin labeled forked-DNA as substrate after 1 hr by PAGE analysis
T1 sequence (P54132 whole entry): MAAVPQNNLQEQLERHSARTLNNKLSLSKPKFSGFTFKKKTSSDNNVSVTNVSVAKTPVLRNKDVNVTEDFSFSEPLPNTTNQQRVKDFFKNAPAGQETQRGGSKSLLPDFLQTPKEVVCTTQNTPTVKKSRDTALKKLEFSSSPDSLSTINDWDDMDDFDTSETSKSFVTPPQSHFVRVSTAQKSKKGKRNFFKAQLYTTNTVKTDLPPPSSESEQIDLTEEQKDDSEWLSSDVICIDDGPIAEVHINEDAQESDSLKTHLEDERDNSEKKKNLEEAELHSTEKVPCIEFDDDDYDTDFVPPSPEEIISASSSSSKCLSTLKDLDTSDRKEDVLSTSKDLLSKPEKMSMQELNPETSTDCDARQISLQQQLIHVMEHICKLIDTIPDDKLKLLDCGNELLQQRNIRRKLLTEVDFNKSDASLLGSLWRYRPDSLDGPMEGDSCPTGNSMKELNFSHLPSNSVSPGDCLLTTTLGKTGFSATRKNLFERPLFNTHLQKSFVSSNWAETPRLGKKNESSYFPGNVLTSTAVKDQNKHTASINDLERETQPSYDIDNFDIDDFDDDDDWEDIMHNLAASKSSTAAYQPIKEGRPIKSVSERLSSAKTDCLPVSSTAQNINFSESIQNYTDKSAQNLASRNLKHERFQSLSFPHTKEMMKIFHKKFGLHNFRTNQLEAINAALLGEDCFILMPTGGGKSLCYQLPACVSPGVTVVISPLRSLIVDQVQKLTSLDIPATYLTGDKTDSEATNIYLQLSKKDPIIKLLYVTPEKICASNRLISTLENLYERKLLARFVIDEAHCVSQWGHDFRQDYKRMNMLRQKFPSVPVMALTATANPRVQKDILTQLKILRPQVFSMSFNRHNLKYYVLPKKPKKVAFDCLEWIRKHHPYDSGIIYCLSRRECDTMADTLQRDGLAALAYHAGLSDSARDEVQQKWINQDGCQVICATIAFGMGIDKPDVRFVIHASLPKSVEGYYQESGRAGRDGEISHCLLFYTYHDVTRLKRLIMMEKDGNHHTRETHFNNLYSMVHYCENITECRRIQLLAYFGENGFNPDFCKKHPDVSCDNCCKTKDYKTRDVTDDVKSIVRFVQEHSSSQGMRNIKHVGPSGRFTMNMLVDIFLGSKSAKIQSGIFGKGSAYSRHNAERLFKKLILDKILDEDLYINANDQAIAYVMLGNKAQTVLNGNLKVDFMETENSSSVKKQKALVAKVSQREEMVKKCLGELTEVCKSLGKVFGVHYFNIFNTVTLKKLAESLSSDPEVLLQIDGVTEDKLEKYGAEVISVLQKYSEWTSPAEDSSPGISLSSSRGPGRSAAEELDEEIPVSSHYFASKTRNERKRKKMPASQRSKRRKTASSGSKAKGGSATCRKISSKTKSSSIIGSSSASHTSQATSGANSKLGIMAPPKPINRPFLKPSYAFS
How it was run: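 BLM642-1296 (His-tagged, E. coli BL21(DE3)) preincubated with ligand (1.0, 10, 50 μM; ≤1% DMSO) for 1 h at 4 °C. Reaction: 8 nM annealed 5′-biotin duplex forked DNA, 32 nM BLM, 2 mM ATP, 0.1% BSA, 1 h.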

[5] = tested on: HCT-116; assay: Chemosensitization activity in human HCT116 cells assessed as RI-I-induced antiproliferative activity at 1.25 uM in presence of RI-I after 24 hrs by MTT assay; type: functional, cell-based
[6] = biological target: T1, RecQ-like DNA helicase BLM; assay: Inhibition of BLM in human HCT116 cells assessed as induction of RAD51 recruitment to DSB sites on HRR at 0.5 to 1 uM after 48 hrs by ChIP assay; type: cell-based
How it was run: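 HCT116 cells co-transfected with HRR(−) reporter DSB model (or chromosomal I-SceI DSBs) and I-SceI; after 24 h given 0–2 μM ligand for 24 h. Crosslinked in 1% formaldehyde, chromatin digested by micrococcal nuclease to 0.2–0.5 kb, IP with anti-BLM or anti-RAD51 (IgG control). qPCR at DSB sites, normalised to untreated; triplicate.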

[7] = biological target: T1, RecQ-like DNA helicase BLM; assay: Inhibition of BLM in human HCT116 cells assessed as increase in gamma-H2AX expression at half IC50 concentration after 24 hrs by Western blot analysis
[8] = tested on: RecQ-like DNA helicase BLM (Homo sapiens), P54132 [Y995A]; assay: Inhibition of His-tagged BLM Y995A mutant (unknown origin) binding to DNA assessed as effect on unbound DNA
Chain of RecQ-like DNA helicase BLM (Homo sapiens), P54132 [Y995A] (P54132 whole entry Y995A, the tested form may be a part): as the sequence (P54132 whole entry) above, with Y995A counted along it
How it was run: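 Truncated His-tagged BLM (residues 642-1296) mutant expressed in E. coli BL21(DE3). ELISA with 5′-biotin forked DNA (50 nM) immobilized on streptavidin plates at 4 °C overnight. BLM at 100 nM final was premixed with half-diluted compound (≤1% DMSO) on ice for 1 h, then added at 37 °C for 1 h. Bound BLM was detected with anti-BLM/HRP-TMB at A450; curves were Hill-fitted.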

[9] = biological target: T1, RecQ-like DNA helicase BLM; assay: Inhibition of BLM in human HCT116 cells assessed as induction of HRR up-regulation after 24 hrs by GFP-based flow cytometry; type: cell-based
How it was run: (§1)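 HCT116 cells (2×10^5) co-transfected with DR-GFP HRR reporter and I-SceI plasmid; 24 h later treated with 0–2 μM ligand (reference 0–50 μM); BLM siRNA knockdown where stated. GFP-positive cells counted by flow cytometry and normalised to untreated; triplicate, mean ± SD.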

[10] = biological target: T1, RecQ-like DNA helicase BLM; assay: Inhibition of BLM in human HCT116 cells assessed as induction of HRR up-regulation at 1 uM after 24 hrs in presence of siRNA by GFP-based flow cytometry; type: cell-based; how it was run: as §1
[11] = biological target: T2, DNA repair protein RAD51 homolog 1 (Homo sapiens) (UniProt Q06609); assay: Induction of RAD51 (unknown origin) binding to ssDNA up to 1 uM […] by ELISA based DNA exchange activity assay
T2 sequence (whole entry): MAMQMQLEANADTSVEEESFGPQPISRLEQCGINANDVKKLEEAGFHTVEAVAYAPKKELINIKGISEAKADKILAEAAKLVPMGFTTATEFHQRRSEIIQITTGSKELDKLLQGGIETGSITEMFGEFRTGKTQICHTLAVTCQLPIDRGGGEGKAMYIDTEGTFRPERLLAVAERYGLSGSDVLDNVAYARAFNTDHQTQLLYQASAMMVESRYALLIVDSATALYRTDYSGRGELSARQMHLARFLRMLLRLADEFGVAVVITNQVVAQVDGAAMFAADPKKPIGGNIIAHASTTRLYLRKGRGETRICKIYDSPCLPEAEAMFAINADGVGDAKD
How it was run: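 Biotinylated duplex forked DNA (50 nM final) immobilised on streptavidin plates. BLM (10–1000 nM) preincubated 1 h at 37 °C with ligand series, then added with 250 nM RAD51 for 1 h at 37 °C, ELISA format. Bound RAD51 read at 450 nm as RAD51–ssDNA filament level.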

[12] = biological target: RecQ-like DNA helicase BLM (Homo sapiens, UniProt P54132, E1143A); assay: Binding affinity to His-tagged BLM E1143A mutant (unknown origin) expressed in Escherichia coli BL21 (DE3) by ITC assay
Chain of RecQ-like DNA helicase BLM (Homo sapiens, UniProt P54132, E1143A) (P54132 whole entry E1143A): as the sequence (P54132 whole entry) above, with E1143A counted along it
How it was run: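 ITC at 25 °C in 2 mM MgCl2, 10 mM KH2PO4, pH 7.5: ligand (0.6 mM, syringe) titrated in 10 μL injections, 300 s apart, into BLM642-1296 wild-type or point mutant, or DNA (0.04 mM, cell). His-tagged BLM from E. coli BL21(DE3), induced with […] at 16 °C for 24 h. Heats integrated, fitted to 1:1 model for KD.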

[13] = biological target: T1, RecQ-like DNA helicase BLM; assay: Inhibition of 5'-biotin labeled duplex forked-DNA binding to BLM (unknown origin) assessed as increase in unbound DNA levels after 1 hr by ELISA
How it was run: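 Biotinylated forked DNA (50 nM) immobilised on streptavidin plates overnight at 4 °C. BLM or mutant (100 nM final) premixed with serially halved ligand in 3% BSA blocking buffer, ≤1% DMSO, 1 h on ice. Applied to the blocked plate for 1 h at 37 °C. Bound BLM detected with anti-BLM and HRP secondary, TMB, A450; Hill fit.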

[14] = tested on: HCT-116; assay: Induction of apoptosis in human HCT116 cells assessed as up-regulation of CHK1 phosphorylation up to 2 uM after 24 hrs by Western blot analysis
[15] = tested on: HCT-116; assay: Chemosensitization activity in human HCT116 cells assessed as cisplatin-induced antiproliferative activity at 1.25 uM in presence of cisplatin after 24 hrs by MTT assay (reference value: 15.4%); type: functional
[16] = tested on: HCT-116; assay: Antiproliferative activity against human HCT116 cells up to 2 uM incubated up to 15 days by MTT assay; type: functional, cell-based

Q: With `CCN(CC)CCCNc1cc2nc3n(c(=O)c2cc1F)CC/C3=C\c1ccc(C(C)C)cc1` as the molecule, how does the Activity [1] read?
A: Its Activity is 71.59%.

Q: And the Activity [2]?
A: Its Activity is “Dose-dependent effect”.

Q: What about the Activity [3] of the same molecule?
A: Its Activity is “Dose-dependent effect”.

Q: What about the inhibition [4] of the same molecule?
A: Its inhibition is “Active”.

Q: And the Activity [5]?
A: Its Activity is “Active”.

Q: What about the inhibition [6] of the same molecule?
A: The inhibition was “Active”.

Q: What about the inhibition [7] of the same molecule?
A: The inhibition was “Active”.

Q: What about the inhibition [8] of the same molecule?
A: The inhibition was “inactive”.

Q: What about the inhibition [9] of the same molecule?
A: Its inhibition is “Dose-dependent effect”.

Q: And the inhibition [10]?
A: The inhibition was “Active”.

Q: What about the Activity [11] of the same molecule?
A: Its Activity is “inactive”.

Q: And the Kd [12]?
A: The Kd was 6 µM.

Q: What about the IC50 [13] of the same molecule?
A: The IC50 was 3.95 µM.

Q: And the inhibition [13]?
A: The inhibition was “Dose-dependent effect”.

Q: And the Activity [14]?
A: Its Activity is “Dose-dependent effect”.

Q: What about the Activity [15] of the same molecule?
A: Its Activity is 71.2%.

Q: And the Activity [16]?
A: Its Activity is “Active”.

— ChEMBL document CHEMBL4316604, “Discovery of Isaindigotone Derivatives as Novel Bloom's Syndrome Protein (BLM) Helicase Inhibitors That Disrupt the BLM/DNA Interactions and Regulate the Homologous Recombination Repair” (J Med Chem, 2019)
